Active and inactive are the calls of the source.
Key:
[1] = test system: Vibrio harveyi; experiment: Antimutagenic activity against Vibrio harveyi BB7 assessed as inhibition of NQNO-induced mutagenicity after 48 hrs; format: functional
Summary of the method: (§1)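 V. harveyi cultures grown exponentially to A600 0.1 at 30 °C, exposed to test compound for 15 min, then to NQNO, and grown on to A600 0.3–0.4. 5 × 10⁶ cells plated on BOSS agar with neomycin (100, final). Neomycin-resistant colonies counted after 48 h at 30 °C. Result given as % inhibition of NQNO mutagenicity; three independent repeats.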

[2] = test system: Mus musculus; experiment: Neurotoxicity in mouse at 300 mg/kg, ip after 0.5 hrs by rotarod test; format: toxicity, organism-based; details: in vivo
Summary of the method: (§2)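 Mice were dosed ip with compound suspended in 0.5% methylcellulose. Rotarod: a 1 in. knurled rod turning at 6 rpm. Neurotoxicity was scored as failure to stay on the rod for at least 1 min in each of three trials. Results are given as the number of animals affected out of the number tested.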

[3] = test system: Mus musculus; experiment: Anticonvulsant activity in mouse assessed as protection against subcutaneous pentylenetetrazol-induced seizures at 30 mg/kg, ip measured after 4 hrs; format: functional, organism-based
Summary of the method: (§3)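 Mice dosed ip as 0.5% methylcellulose suspension; pentylenetetrazole 85 mg/kg in 0.9% NaCl injected subcutaneously into posterior midline, animals watched at least 30 min. Protection = no threshold seizure (single clonic spasm episode lasting ≥5 s); scored protected/tested.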

[4] = test system: Mus musculus; experiment: Anticonvulsant activity in mouse assessed as protection against maximal electric shock-induced seizures at 100 mg/kg, ip measured after 4 hrs; format: functional, organism-based
Summary of the method: (§4)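 Mice dosed ip with suspension in 0.5% methylcellulose; maximal electroshock applied at the listed time after dosing. Protection = abolition of hindlimb tonic extension component of seizure; reported as animals protected/animals tested.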

[5] = test system: Mus musculus; experiment: Anticonvulsant activity in mouse assessed as protection against maximal electric shock-induced seizures at 30 mg/kg, ip measured after 4 hrs; format: functional, organism-based; summary of the method: as §4
[6] = test system: Mus musculus; experiment: Neurotoxicity in mouse at 30 mg/kg, ip after 0.5 hrs by rotarod test; format: toxicity, organism-based; details: in vivo; summary of the method: as §2
[7] = test system: Mus musculus; experiment: Anticonvulsant activity in mouse assessed as protection against subcutaneous pentylenetetrazol-induced seizures at 30 mg/kg, ip measured after 0.5 hrs; format: functional, organism-based; summary of the method: as §3
[8] = test system: Mus musculus; experiment: Neurotoxicity in mouse at 100 mg/kg, ip after 0.5 hrs by rotarod test; format: toxicity, organism-based; details: in vivo; summary of the method: as §2
[9] = test system: Mus musculus; experiment: Neurotoxicity in mouse at 300 mg/kg, ip after 4 hrs by rotarod test; format: toxicity, organism-based; details: in vivo; summary of the method: as §2
[10] = test system: Vibrio harveyi; experiment: Antimutagenic activity against Vibrio harveyi BB7X assessed as inhibition of NQNO-induced mutagenicity after 48 hrs; format: functional; summary of the method: as §1
[11] = test system: Vibrio harveyi; experiment: Mutagenicity in Vibrio harveyi BB7 assessed as number of colonies after 48 hrs (reference value: 13 to 14 no_unit); format: ADME, organism-based; details: in vivo
Summary of the method: (§5)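 Vibrio harveyi mutagenicity test: test compound was added to exponentially growing cultures (A600 = 0.1, 30 °C) and grown to OD600 0.3–0.4. Then 5 × 10^6 cells were plated on BOSS agar with neomycin (final 100 µg/mL) and incubated 48 h at 30 °C. Neomycin-resistant colonies were counted. Triplicate; controls were water, DMSO and NQNO 40 ng/mL.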

[12] = test system: Mus musculus; experiment: Anticonvulsant activity in mouse assessed as protection against subcutaneous pentylenetetrazol-induced seizures at 100 mg/kg, ip measured after 4 hrs; format: functional, organism-based; summary of the method: as §3
[13] = test system: Vibrio harveyi; experiment: Mutagenicity in Vibrio harveyi BB7M assessed as number of colonies after 48 hrs (reference value: 13 to 14 no_unit); format: ADME, organism-based; details: in vivo; summary of the method: as §5
[14] = test system: Mus musculus; experiment: Neurotoxicity in mouse at 30 mg/kg, ip after 4 hrs by rotarod test; format: toxicity, organism-based; details: in vivo; summary of the method: as §2
[15] = test system: Mus musculus; experiment: Neurotoxicity in mouse at 100 mg/kg, ip after 4 hrs by rotarod test; format: toxicity, organism-based; details: in vivo; summary of the method: as §2
[16] = test system: Vibrio harveyi; experiment: Antimutagenic activity against Vibrio harveyi BB7XM assessed as inhibition of NQNO-induced mutagenicity after 48 hrs; format: functional; summary of the method: as §1
[17] = test system: Vibrio harveyi; experiment: Mutagenicity in Vibrio harveyi BB7XM assessed as number of colonies after 48 hrs (reference value: 14 no_unit); format: ADME, organism-based; details: in vivo; summary of the method: as §5
[18] = test system: Vibrio harveyi; experiment: Antimutagenic activity against Vibrio harveyi BB7M assessed as inhibition of NQNO-induced mutagenicity after 48 hrs; format: functional; summary of the method: as §1
[19] = test system: Mus musculus; experiment: Anticonvulsant activity in mouse assessed as protection against maximal electric shock-induced seizures at 30 mg/kg, ip measured after 0.5 hrs; format: functional, organism-based; summary of the method: as §4
[20] = test system: Vibrio harveyi; experiment: Mutagenicity in Vibrio harveyi BB7X assessed as number of colonies after 48 hrs (reference value: 15 to 16 no_unit); format: ADME, organism-based; details: in vivo; summary of the method: as §5
[21] = test system: Rattus norvegicus; experiment: Anticonvulsant activity in rat assessed as protection against maximal electric shock-induced seizures at 30 mg/kg, po measured after 0.5 hrs; format: functional, organism-based
Summary of the method: (§6)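 Rats dosed ip or orally as 0.5% methylcellulose suspension; maximal electroshock at listed time. Protection = abolition of hindlimb tonic extension; 4 rats per group, scored protected/tested.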

[22] = test system: Rattus norvegicus; experiment: Anticonvulsant activity in rat assessed as protection against maximal electric shock-induced seizures at 30 mg/kg, po measured after 4 hrs; format: functional, organism-based; summary of the method: as §6
[23] = test system: Mus musculus; experiment: Neurotoxicity in mouse at 100 mg/kg, ip after 1 hr by rotarod test; format: toxicity, organism-based; details: in vivo; summary of the method: as §2
[24] = test system: Rattus norvegicus; experiment: Neurotoxicity in rat at 30 mg/kg, ip after 2 hrs by rotarod test; format: toxicity, organism-based; details: in vivo
[25] = test system: Rattus norvegicus; experiment: Anticonvulsant activity in rat assessed as protection against maximal electric shock-induced seizures at 30 mg/kg, po measured after 1 hr; format: functional, organism-based; summary of the method: as §6
[26] = test system: Rattus norvegicus; experiment: Neurotoxicity in rat at 30 mg/kg, po after 0.5 hrs by rotarod test; format: toxicity, organism-based; details: in vivo
[27] = test system: Mus musculus; experiment: Anticonvulsant activity in mouse assessed as protection against 6 Hz psychomotor seizure at 100 mg/kg, ip after 2 hrs; format: functional, organism-based
Summary of the method: (§7)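 Suspension in 0.5% methylcellulose given ip to mice; corneal stimulation with 0.2 ms monopolar rectangular pulses at 6 Hz for 3 s from a constant current device, mice restrained then released to observation cage. Protected if normal exploratory behaviour resumed within 10 s of stimulation. Scored as protected/tested, 4 mice per group.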

[28] = test system: Rattus norvegicus; experiment: Anticonvulsant activity in rat assessed as protection against maximal electric shock-induced seizures at 30 mg/kg, ip measured after 2 hrs; format: functional, organism-based; summary of the method: as §6
[29] = test system: Rattus norvegicus; experiment: Neurotoxicity in rat at 30 mg/kg, po after 1 hr by rotarod test; format: toxicity, organism-based; details: in vivo
[30] = test system: Rattus norvegicus; experiment: Neurotoxicity in rat at 30 mg/kg, po after 2 hrs by rotarod test; format: toxicity, organism-based; details: in vivo
[31] = test system: Rattus norvegicus; experiment: Anticonvulsant activity in rat assessed as protection against maximal electric shock-induced seizures at 30 mg/kg, ip measured after 4 hrs; format: functional, organism-based; summary of the method: as §6
[32] = test system: Rattus norvegicus; experiment: Neurotoxicity in rat at 30 mg/kg, po after […] by rotarod test; format: toxicity, organism-based; details: in vivo
[33] = test system: Mus musculus; experiment: Anticonvulsant activity in mouse assessed as protection against 6 Hz psychomotor seizure at 100 mg/kg, ip after 4 hrs; format: functional, organism-based; summary of the method: as §7
[34] = test system: Rattus norvegicus; experiment: Anticonvulsant activity in rat assessed as protection against maximal electric shock-induced seizures at 30 mg/kg, po measured after […]; format: functional, organism-based
[35] = test system: Rattus norvegicus; experiment: Neurotoxicity in rat at 30 mg/kg, ip after 1 hr by rotarod test; format: toxicity, organism-based; details: in vivo
[36] = test system: Rattus norvegicus; experiment: Neurotoxicity in rat at 30 mg/kg, ip after 0.5 hrs by rotarod test; format: toxicity, organism-based; details: in vivo
[37] = test system: Rattus norvegicus; experiment: Neurotoxicity in rat at 30 mg/kg, ip after 4 hrs by rotarod test; format: toxicity, organism-based; details: in vivo
[38] = test system: Mus musculus; experiment: Neurotoxicity in mouse at 100 mg/kg, ip after 2 hrs by rotarod test; format: toxicity, organism-based; details: in vivo; summary of the method: as §2
[39] = test system: Mus musculus; experiment: Anticonvulsant activity in mouse assessed as protection against maximal electric shock-induced seizures at 100 mg/kg, ip measured after 0.5 hrs; format: functional, organism-based; summary of the method: as §4
[40] = test system: Rattus norvegicus; experiment: Neurotoxicity in rat at 30 mg/kg, po after 4 hrs by rotarod test; format: toxicity, organism-based; details: in vivo
[41] = test system: Rattus norvegicus; experiment: Neurotoxicity in rat at 30 mg/kg, ip after […] by rotarod test; format: toxicity, organism-based; details: in vivo
[42] = test system: Rattus norvegicus; experiment: Anticonvulsant activity in rat assessed as protection against maximal electric shock-induced seizures at 30 mg/kg, po measured after 2 hrs; format: functional, organism-based; summary of the method: as §6
[43] = test system: Mus musculus; experiment: Anticonvulsant activity in mouse assessed as protection against maximal electric shock-induced seizures at 100 mg/kg, ip measured after […]; format: functional, organism-based
[44] = test system: Mus musculus; experiment: Anticonvulsant activity in mouse assessed as protection against maximal electric shock-induced seizures at 300 mg/kg, ip measured after 0.5 hrs; format: functional, organism-based; summary of the method: as §4
[45] = test system: Mus musculus; experiment: Anticonvulsant activity in mouse assessed as protection against maximal electric shock-induced seizures at 300 mg/kg, ip measured after 4 hrs; format: functional, organism-based; summary of the method: as §4
[46] = test system: Mus musculus; experiment: Anticonvulsant activity in mouse assessed as protection against subcutaneous pentylenetetrazol-induced seizures at 300 mg/kg, ip measured after 0.5 hrs; format: functional, organism-based; summary of the method: as §3
[47] = test system: Mus musculus; experiment: Anticonvulsant activity in mouse assessed as protection against subcutaneous pentylenetetrazol-induced seizures at 100 mg/kg, ip measured after 0.5 hrs; format: functional, organism-based; summary of the method: as §3

Row | Structure (SMILES) | Activity [4] | Activity [5] | Activity [6] | Activity [7] | Activity [8] | Activity [9] | Activity [14] | Activity [15] | Activity [19] | Activity [25] | Activity [26] | Activity [29] | Activity [30] | Activity [32] | Activity [34] | Activity [39] | Activity [40] | also measured
1 | Cc1cccc(C)c1OCCOCCNC(C)CO (stereo unspecified) | inactive | inactive | Non-toxic | inactive | Toxic | Non-toxic | Non-toxic | Non-toxic | inactive |  |  |  |  |  |  |  |  | inhibition (INH) [1]: 70%; Activity [2]: Toxic; Activity [3]: inactive; inhibition (INH) [10]: 27%; Activity [11]: 24; Activity [12]: inactive; Activity [13]: 27; inhibition (INH) [16]: 48%; Activity [17]: 19; inhibition (INH) [18]: 75%; Activity [20]: 29
2 | Cc1cccc(OCCCN2CCC(O)CC2)c1C | inactive |  |  |  |  |  |  | Non-toxic |  | inactive | Non-toxic | Non-toxic | Non-toxic | Non-toxic | inactive | Active | Non-toxic | Activity [21]: inactive; Activity [22]: inactive; Activity [23]: Non-toxic; Activity [24]: Non-toxic; Activity [27]: inactive; Activity [28]: inactive; Activity [31]: inactive; Activity [33]: inactive; Activity [35]: Non-toxic; Activity [36]: Non-toxic; Activity [37]: Non-toxic; Activity [38]: Non-toxic; Activity [41]: Non-toxic; Activity [42]: inactive; Activity [43]: Active
3 | Cc1cc(C)c(OCCNCC(O)c2ccccc2)c(C)c1 (stereo unspecified) | inactive | inactive | Non-toxic | inactive | Non-toxic | Non-toxic | Non-toxic | Non-toxic | inactive | inactive | Non-toxic | Non-toxic | Non-toxic | Non-toxic | inactive | Active | Non-toxic | Activity [44]: Active; Activity [45]: Active; Activity [46]: inactive; Activity [47]: inactive

Reference: ChEMBL document CHEMBL3774372, “Design, physico-chemical properties and biological evaluation of some new N-[(phenoxy)alkyl]- and N-{2-[2-(phenoxy)ethoxy]ethyl}aminoalkanols as anticonvulsant agents” (Bioorg Med Chem, 2016)
